EBV gp42 inh: Epstein-Barr virus gp42 inhibitors, primary screen, biochemical, uHTS, fluorescence polarization; AID 1085, 2008; 220,000 tested, 0.42% active; inhibition, % (tested at 21.74 µM); Fluorescence polarization binding assay, mP read-out; in the data active = inhibition above about 50%
Target sequence (Q1HVG2 whole entry, looked up): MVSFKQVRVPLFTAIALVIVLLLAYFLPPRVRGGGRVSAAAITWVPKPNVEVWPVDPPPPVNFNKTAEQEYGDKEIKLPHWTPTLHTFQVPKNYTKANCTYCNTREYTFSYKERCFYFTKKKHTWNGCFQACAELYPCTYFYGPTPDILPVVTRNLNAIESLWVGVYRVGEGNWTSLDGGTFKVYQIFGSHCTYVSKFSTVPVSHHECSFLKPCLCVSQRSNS
MPTP inh: mitochondrial permeability transition pore inhibitors, primary screen, biochemical, isolated mouse mitochondria, absorbance. 360,000 tested, 1.4% active. inhibition, % at 10 µM. Ca2+ swelling absorbance, 30 min;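 active = inhibition of 50% or more, scaled per plate between neutral and stimulator controls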;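 also: 0% = DMSO wells given calcium and 100% = 1 mM EGTA wells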
NR3A LBD binder: binders of NR3A ligand-binding domain, primary screen, biophysical, differential scanning fluorimetry, uHTS | Glutamate receptor ionotropic, NMDA 3A (GRIN3A) ligand-binding domain | NR3A LBD differential scanning fluorimetry, Tm shift; 0% = protein alone, 100% = glycine-bound protein | Tm shift relative to glycine control, % at 25 µM | 340,000 tested, 2.5% active;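 active = melting temperature shift of at least 10% of the positive control shift, at one fixed dose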
Tb MetRS inh: T. brucei MetRS inhibitors, primary screen, biochemical, luminescence | methionyl-tRNA synthetase (Trypanosoma brucei brucei) | purified T. brucei MetRS, ATP depletion, Kinase-Glo luminescence | inhibition, % at 11.9 µM | 360,000 tested, 0.4% active;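 active = inhibition above a per-plate cutoff of the control wells' mean inhibition plus 3 SD, cut at about 5.5% in these data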;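 also: 0% = DMSO wells median and 100% = median of wells with control inhibitor compound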
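System: purified T. brucei MetRS enzyme / Detection: Kinase-Glo luciferase luminescence reporting remaining unconsumed ATP / Medium: HEPES buffer with MgCl2, KCl, DTT, spermine, BSA, pyrophosphatase / Replication: singlicate, one well per compound / Evaluation: percent inhibition relative to median high and low control wells / Schedule: 2 h aminoacylation at 25 °C after 15 min preincubation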
CHOP inh: inhibitors of CHOP promoter induction, primary screen, cell-based, unfolded protein response, luciferase reporter; 220,000 tested, 3.8% active; inhibition, % at 10 µM; CHO-K1 CHOP-promoter luciferase, tunicamycin-induced, 15-18 h;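 active = compounds that reduced the stress-induced luciferase reporter signal by more than about 70% of percent inhibition, limit read from the data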;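 also: 0% = tunicamycin plus vehicle and 100% = wells without tunicamycin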
WT yeast gro inh: growth inhibition of WT strain, primary screen, mitochondrial fusion inhibitor project, WT and mutant strains, chemical genetic; mitochondrial fusion phenotypic screen; inhibition, % at 10 µM; 190,000 tested, 2.1% active; AID 1362, 2008; in the data active = inhibition above about 58%; tested in S. cerevisiae
* hit, by the source's call; x = no result shown. A selection: hits, their analogues and other compounds. The true share with any hit is near 6.4%.

SMILES	EBV gp42 inh	MPTP inh	NR3A LBD binder	Tb MetRS inh	CHOP inh	WT yeast gro inh
COc1nc(-c2ccccc2)nc(-c2ccccc2)c1C	x	0	1	1	x	x
C#CCNC(=O)C1=C[C@@H](c2ccc3c(c2)OCO3)[C@H](CCCO)[C@@H](OCC)O1	-14	1	-2	0	7	-5
CCOc1ccc(/C=C2/Sc3ccc(C(=O)N4CCOCC4)cc3N(C)C2=O)cc1OC	x	1	-1	0	x	x
Cc1ccc(C(=O)CN2CCN(c3ccccn3)CC2)c(C)c1	x	0	2	-1	x	x
CC(C)C(NC(=O)COc1ccc2ccccc2c1)C(=O)N/N=C/C=C/c1ccccc1 (stereo not drawn)	-57	2	-6	-1	86*	-24
Cc1ccccc1NC(=O)C(=O)NCCc1c[nH]c2ccccc12	-9	4	-3	-1	-6	4
CC(=O)Nc1ccc(S(=O)(=O)Nc2nccc(/C=C/c3ccc(Cl)cc3)n2)cc1	-4	0	12*	2	10	7
Cc1cc(CSc2nc(C)cc(=O)[nH]2)c2ncccc2c1	-3	-1	-2	0	87*	-8
O=C(NCCCN1CCOCC1)c1ccc2c(=O)n(Cc3cccc(Br)c3)c(=S)[nH]c2c1	x	1	-9	0	x	x
C=CCN1C(=O)C(Cc2cccc(C)c2)SC1=Nc1ccc(C(=O)O)cc1 (stereo not drawn)	-7	-2	0	0	12	-4
COc1cccc(C(=O)NCc2ccco2)c1	x	1	2	1	x	x
CCOc1ccc(OCC)c(NC(=O)C2CCN(S(=O)(=O)c3c(C)[nH]c(=O)[nH]c3=O)CC2)c1	4	0	1	0	18	5
CN(C)C(=O)Nc1ccc(Cl)c(Cl)c1	x	-1	x	-1	x	x
O=C(NCCCN1CCOCC1)NC1CCCCC1	-11	0	-3	1	13	4
COc1ccc(N(C)C(=O)c2cnc(N3CCN(c4ncccn4)CC3)c3ccccc23)cc1	3	0	769*	-1	3	9
O=C(Nc1nnc(SCc2ccc(Cl)cc2)s1)c1ccco1	-4	-2	-4	-1	-10	-5
CCOC(=O)CSc1nc2c(sc(=S)n2-c2ccccc2OC)c(=O)n1Cc1ccco1	-8	3	19*	0	14	20
CC1CCc2cc(F)ccc2N1C(=O)CCl (stereo not drawn)	-5	25	1	0	92*	-5
Cc1[nH]nc2c1C(CC(C)C)C(C#N)=C(N)O2 (stereo not drawn)	-12	1	1	0	4	x
O=C(Nc1cccc(C(=O)N2CCCCC2)c1)c1ccccc1Br	x	1	1	0	x	x
CC1=NN(c2ccccc2)C(=O)C1C(=O)c1ccccc1 (stereo not drawn)	-22	0	0	0	-8	-10
O=[N+]([O-])c1ccc(-c2ccc(/C=N/Nc3nc(NCc4ccccc4)nc(N4CCOCC4)n3)o2)cc1	-44	2	11*	-1	-48	6
COc1ccc(O)c(/C=N/Nc2nc3ccccc3[nH]2)c1	1	0	-2	0	-31	8
COc1cc(/C=N/NC(N)=O)ccc1OC(=O)c1ccc(C)cc1	1	x	x	x	44	-1
O=C(Cn1nc2n(c1=O)-c1ccccc1SC2)N/N=C/c1cccs1	5	0	-1	0	15	x
SMILES	EBV gp42 inh	MPTP inh	NR3A LBD binder	Tb MetRS inh	CHOP inh	WT yeast gro inh
Clc1nc(-c2ccccn2)nc2scc(-c3ccccc3)c12	-6	1	24*	0	35	15
Cc1ccc(OCC(=O)Sc2ccc(C)cc2)cc1	-10	-4	15*	-1	53	-4
O=C(Nc1cccc(C(F)(F)F)c1)c1cc2c(s1)-c1ccccc1OC2	-7	37	37*	-1	50	2
COc1cccc(C(=O)Nc2ccccc2F)c1	-10	-2	-2	0	-31	-19
CCOC(=O)C1C(c2ccccc2Cl)NC(=O)N(C)C1(O)C(F)(F)F (stereo not drawn)	-12	-1	0	-1	70*	5
COc1cc(/C=C2\SC(=O)N(c3ccc(Cl)cc3)C2=O)cc([N+](=O)[O-])c1O	100*	2	14*	-1	105*	47
CSc1nsc(/C=C/Nc2ccc(C)c(C)c2)c1C#N	-39	25	3	0	87*	1
C=CCOn1c(=O)c(-c2ccc(OC)cc2)[n+]([O-])c2ccccc21	-29	-3	-2	-1	-49	4
NS(=O)(=O)c1ccc(Nc2nc(-c3ccc(F)cc3)cs2)cc1	10	1	25*	1	23	24
O=C(CCN1CCOCC1)Nc1ccc(F)cc1	x	0	0	-1	x	x
CCCCCc1ccc(OCCCC[n+]2ccccc2)c(CCCCC)c1	9	9	-4	0	-21	86*
CC(C)C1C(c2ccccc2)NC(c2ccccc2)CC1(O)c1ccc(F)cc1 (stereo not drawn)	-16	12	-3	0	80*	x
O=C(COC(=O)c1ccco1)Nc1ccc([N+](=O)[O-])cc1Cl	x	-1	-2	0	x	x
Cc1ccc(C(O)c2ncc(-c3ccccc3F)[nH]2)c(C)c1 (stereo not drawn)	x	-1	x	0	x	x
CCCCCCn1c(N2CCN(c3ccccc3)CC2)nc2c1c(=O)n(C)c(=O)n2C	-1	8	6	0	54	66*
O=C1Nc2ccccc2C(=O)C1(Cl)Cc1ccccc1 (stereo not drawn)	-12	0	2	1	77*	10
COC(=O)c1ccc(/C=N/NC(=O)c2ccc3nc[nH]c3c2)cc1	x	1	11*	-1	x	x
CCOc1ccccc1C(=O)N(C)Cc1cc2ccccc2[nH]c1=O	-8	-4	1	-1	-22	40
CCOc1cc(C)c(Cl)cc1S(=O)(=O)NCc1ccco1	0	1	20*	-2	41	53
CCC(C)[C@H](NC(=O)N1CCN(c2cccc(C(F)(F)F)c2)CC1)C(=O)OC (stereo partly drawn)	-23	-1	5	-1	81*	24
CCOC(=O)c1c(NC(=O)Cn2cnc([N+](=O)[O-])n2)sc2c1CCCC2	2	0	-7	0	75*	7
O=C(Nc1ccc(Cl)cc1)NC1CCCCC1	-1	17	1	0	19	2
O=C(Nc1cccc(F)c1)Nc1ccc(Cl)cn1	x	2	8	0	x	x

High-throughput results: PubChem, several laboratories
